Laboratory results from PMC11565791 (bioRxiv, 2025).
Blank lines part the entries; values can stand above or below the molecule they belong to.

Columns and labels:
[1] = tested on: H3K9me3 peptide (fluoresceinated H3 1-20); assay: Fluorescence polarization, H3K9me3 tail peptide; type: binding
Outline: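 Fluoresceinated H3 1–20 K9me3 or K9me0 peptide was fixed at 100 nM. Purified Swi6, unphosphorylated or CK2-phosphorylated, was titrated at 0–200 μM. Fluorescence polarization was read at ex 485 / em 528 nm; Kd derived by curve fitting.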

H3Kc9me3 mononucleosomes = assay: Fluorescence polarization, H3Kc9me3; type: binding; conditions: for specificity for H3K9me3 mark on nucleosomes: H3Kc9me3 vs H3K9me0 nucleosomes; for tighter binding to H3Kc9me3 nucleosome than to H3K9me3 peptide: Kd nucleosome vs Kd tail peptide
[2] = tested on: pSwi6 S18/24A (CKII-phosphorylated) (Schizosaccharomyces pombe); assay: fluorescence polarization
[3] = tested on: unpSwi6 (unphosphorylated Swi6) (Schizosaccharomyces pombe); assay: fluorescence polarization; conditions: histone H3K9 unmethylated
[4] = tested on: spreading 'orange' reporter (mKO2); assay: Flow cytometry, MAT ΔREIII HSS 'orange' spreading reporter; type: cell-based, Schizosaccharomyces pombe; conditions: for spreading phenotype: Figure 3E-J run (fully separate from Figure 1)
Outline: (§1)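 Strains from −80°C stocks were revived on YES plates. Cells were grown overnight in 200 μL YES at 32°C to saturation. The next morning they were diluted 1:25 in YES into mid-log phase and analysed by flow cytometry for single-cell reporter fluorescence. Compensation and analysis followed a prior protocol.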

[5] = tested on: nucleation 'green' reporter (SF-GFP); assay: Flow cytometry, MAT ΔREIII HSS 'green' nucleation reporter; type: cell-based, Schizosaccharomyces pombe; conditions: separate experiment with Δckb1, SFigure 1J–L
Outline: as §1

[6] = tested on: pSwi6 (CKII-phosphorylated Swi6) (Schizosaccharomyces pombe); assay: fluorescence polarization; conditions: histone H3 Kc9me3 (methyl-lysine analog)
[7] = tested on: H3K9me3 peptide (fluoresceinated H3 1-20); conditions: H3K9me3 vs H3K9me0 peptide; ref Canzio et al. 2011; cited from earlier work
SEC-MALS + cross-linking = molecular target: the molecule itself; assay: SEC-MALS + cross-linking
H3K9me2 = H3K9me2 ChIP-seq; type: cell-based, S. pombe
Outline: (§2)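 Cells were grown overnight in YES at 32°C to saturation, diluted to OD 0.03 and grown to OD 1. 300×10^6 cells were fixed with 1% formaldehyde only and quenched with glycine. Chromatin was bead-beaten and sheared, then immunoprecipitated overnight at 4°C with anti-H3K9me2 or anti-H3K9me3. Reverse-crosslinked with proteinase K at 65°C. 40 bp paired-end reads; ChIP/input signal, mean of three repeats with 95% CI.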

H3K9me3 = H3K9me3 ChIP-seq; type: cell-based, S. pombe
Outline: as §2

heterochromatin foci = assay: Swi6-GFP live cell imaging of nuclear foci; type: cell-based, S. pombe; conditions: Figure 4E,F
Outline: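 Swi6-GFP strains in a Sad1-mKO2 background were grown on YES 225 agar at 32°C for 3–5 days. Cells were then cultured in liquid YES 225 at 30°C with 250 rpm shaking to OD 0.2–0.6 before live-cell imaging.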

[8] = tested on: genomic loci (nucleators, spreading zones, euchromatin); assay: FLAG-Swi6 ChIP-seq; type: cell-based, S. pombe; conditions: for FLAG-Swi6 accumulation at nucleation sites versus wildtype: spike-in normalized, Figure 5B
Outline: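 FLAG ChIP: strains express FLAG-tagged Swi6 variants; IP with M2 anti-FLAG. pS18-pS24 ChIP: untagged strains; IP with anti-pS18-pS24 antibody; lysis buffer also contains 0.1 mM orthovanadate and 60 mM β-glycerophosphate. Both: grown to saturation in YES at 32°C, then 2 h at 18°C. 600×10^6 cells fixed with 1.5 mM EGS (30 min), then 1% formaldehyde (30 min). Drosophila spike-in added; three technical replicates; spike-in-adjusted cpm.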

[9] = MAT ΔREIII HSS, mean of three repeats

tighter binding to H3Kc9me3 nucleosome than to H3K9me3 peptide (H3Kc9me3 mononucleosomes): 1.7 X
Molecule: pSwi6: Swi6 co-expressed with Casein Kinase II (CKII) in E. coli
specificity for H3K9me3 peptide ([1]; H3K9me3 vs H3K9me0 peptide): ~ 93 X
preference for H3K9me3 versus H3K9me2 peptides ([1]; SFigure 4C): ~ 2.2 X
decrease in nucleosome affinity by phosphorylation, overall (pSwi6 vs unpSwi6) (H3Kc9me3 mononucleosomes; Figure 4D): 12 X
specificity for H3K9me3 mark on nucleosomes (H3Kc9me3 mononucleosomes): 19 X

Molecule: H3K9me0 mononucleosome, 601 DNA 147 bp
binding signal (relative Kd (pSwi6 on H3Kc9me3 = 1)) ([2]; histone H3K9 unmethylated): 1.67
Kd [3]: 2330 nM

Molecule: wildtype swi6: wildtype swi6 open reading frame in MAT ΔREIII HSS strain [reference compound]
'orange' (spreading) reporter cells ON ([4]; separate experiment with Δckb1, SFigure 1J–L): 7.04%
'green' (nucleation) reporter cells ON [5]: 0.36%

Molecule: H3Kc9me3 (MLA) mononucleosome, 601 DNA 147 bp
binding signal (relative Kd (reference)) [6]: 1
binding signal (relative Kd (pSwi6 on H3Kc9me3 = 1)) ([2]; histone H3 Kc9me3 (methyl-lysine analog)): 0.38

tighter binding to H3Kc9me3 nucleosome than to H3K9me3 peptide (H3Kc9me3 mononucleosomes): 68 X
Molecule: unpSwi6: recombinant Swi6 expressed in E. coli without CKII, His tag removed by TEV
specificity for H3K9me3 mark on nucleosomes (H3Kc9me3 mononucleosomes): 19.4 X
specificity for H3K9me3 peptide, previously reported [7]: ~ 130 X

B1: phosphorylated Swi6 (pSwi6) (natural protein)
chain: MKKGGVRSYRRSSTSKRSVIDDDSEPELPSMTKEAIASHKADSGSSDNEVESDHESKSSSKKLKENAKEEEGGEEEEEDEYVVEKVLKHRMARKGGGYEYLLKWEGYDDPSDNTWSSEADCSGCKQLIEAYWNEHGGRPEPSKRKRTARPKKPEAKEPSPKSRKTDEDKHDKDSNEKIEDVNEKTIKFADKSQEEFNENGPPSGQPNGHIESDNESKSPSQKESNESEDIQIAETPSNVTPKKKPSPEVPKLPDNRELTVKQVENYDSWEDLVSSIDTIERKDDGTLEIYLTWKNGAISHHPSTITNKKCPQKMLQFYESHLTFRENE
stoichiometry N (SEC-MALS + cross-linking): 8

B2: swi6^S18/24A: swi6 mutant S18A and S24A (protein, UniProt P40381 1-328, looked up, variant S18A S24A)
Chromatin-associated protein …: MKKGGVRSYRRSSTSKRAVIDDDAEPELPSMTKEAIASHKADSGSSDNEVESDHESKSSSKKLKENAKEEEGGEEEEEDEYVVEKVLKHRMARKGGGYEYLLKWEGYDDPSDNTWSSEADCSGCKQLIEAYWNEHGGRPEPSKRKRTARPKKPEAKEPSPKSRKTDEDKHDKDSNEKIEDVNEKTIKFADKSQEEFNENGPPSGQPNGHIESDNESKSPSQKESNESEDIQIAETPSNVTPKKKPSPEVPKLPDNRELTVKQVENYDSWEDLVSSIDTIERKDDGTLEIYLTWKNGAISHHPSTITNKKCPQKMLQFYESHLTFRENE
spreading phenotype [4]: more severe spreading defect than the oligomerization surface mutants alone
H3K9me2 in nucleators versus wildtype (H3K9me2; 300bp bins, SFigure 2): H3K9me2 is elevated in almost all nucleators
H3K9me2 level at MAT locus (H3K9me2; [9]): maintained similar levels of H3K9me2 to wildtype swi6
distance to the left of tlh2 at which H3K9me2 levels begin to drop (H3K9me2; tel IIR, relative to wildtype): ~ 6.4 kb
H3K9me3 level at MAT locus (H3K9me3; [9]): much more closely mirrored Δswi6
H3K9me2 and H3K9me3 at mei4 (H3K9me3; heterochromatin island mei4, SFigure 3A): no distinguishable differences

B3: Swi6^S18/24A-GFP: C-terminally super fold-GFP tagged Swi6 S18/24A (protein, UniProt P40381 1-328, looked up, variant S18A S24A)
Chromatin-associated protein …: MKKGGVRSYRRSSTSKRAVIDDDAEPELPSMTKEAIASHKADSGSSDNEVESDHESKSSSKKLKENAKEEEGGEEEEEDEYVVEKVLKHRMARKGGGYEYLLKWEGYDDPSDNTWSSEADCSGCKQLIEAYWNEHGGRPEPSKRKRTARPKKPEAKEPSPKSRKTDEDKHDKDSNEKIEDVNEKTIKFADKSQEEFNENGPPSGQPNGHIESDNESKSPSQKESNESEDIQIAETPSNVTPKKKPSPEVPKLPDNRELTVKQVENYDSWEDLVSSIDTIERKDDGTLEIYLTWKNGAISHHPSTITNKKCPQKMLQFYESHLTFRENE
modifications: C-terminal superfolder GFP tag
partitioning relative to heterochromatin foci (heterochromatin foci): partition away from heterochromatin foci

B4: swi6^loopX-S18/24A: double mutant of loopX and S18/24A (protein, UniProt P40381 1-328, looked up, variant S18A S24A R93A K94A)
Chromatin-associated protein …: MKKGGVRSYRRSSTSKRAVIDDDAEPELPSMTKEAIASHKADSGSSDNEVESDHESKSSSKKLKENAKEEEGGEEEEEDEYVVEKVLKHRMAAAGGGYEYLLKWEGYDDPSDNTWSSEADCSGCKQLIEAYWNEHGGRPEPSKRKRTARPKKPEAKEPSPKSRKTDEDKHDKDSNEKIEDVNEKTIKFADKSQEEFNENGPPSGQPNGHIESDNESKSPSQKESNESEDIQIAETPSNVTPKKKPSPEVPKLPDNRELTVKQVENYDSWEDLVSSIDTIERKDDGTLEIYLTWKNGAISHHPSTITNKKCPQKMLQFYESHLTFRENE
spreading phenotype [4]: largely mimics that of swi6^S18/24A

B5: FLAG-Swi6^S18/24A: 3XFLAG tagged Swi6 S18/24A (protein, UniProt P40381 1-328, looked up, variant S18A S24A)
Chromatin-associated protein …: MKKGGVRSYRRSSTSKRAVIDDDAEPELPSMTKEAIASHKADSGSSDNEVESDHESKSSSKKLKENAKEEEGGEEEEEDEYVVEKVLKHRMARKGGGYEYLLKWEGYDDPSDNTWSSEADCSGCKQLIEAYWNEHGGRPEPSKRKRTARPKKPEAKEPSPKSRKTDEDKHDKDSNEKIEDVNEKTIKFADKSQEEFNENGPPSGQPNGHIESDNESKSPSQKESNESEDIQIAETPSNVTPKKKPSPEVPKLPDNRELTVKQVENYDSWEDLVSSIDTIERKDDGTLEIYLTWKNGAISHHPSTITNKKCPQKMLQFYESHLTFRENE
modifications: 3XFLAG tag
FLAG-Swi6 accumulation at nucleation sites versus wildtype [8]: decline in accumulation
FLAG-Swi6 accumulation at cen I & II ([8]; versus wildtype, Figure 5E, SFigure 7A): accumulates less than wildtype within previously mapped siRNA generating centers
FLAG-Swi6 accumulation at H3K9me2-negative loci ([8]; versus wildtype, Figure 5F,G): accumulates above wildtype at several H3K9me2 negative loci

B6: FLAG-Swi6^6S/A: 3XFLAG tagged Swi6 S18/24/117–220A (protein, UniProt P40381 1-328, looked up, variant S18A S24A S117A S192A S212A S220A)
Chromatin-associated protein …: MKKGGVRSYRRSSTSKRAVIDDDAEPELPSMTKEAIASHKADSGSSDNEVESDHESKSSSKKLKENAKEEEGGEEEEEDEYVVEKVLKHRMARKGGGYEYLLKWEGYDDPSDNTWSAEADCSGCKQLIEAYWNEHGGRPEPSKRKRTARPKKPEAKEPSPKSRKTDEDKHDKDSNEKIEDVNEKTIKFADKAQEEFNENGPPSGQPNGHIEADNESKSPAQKESNESEDIQIAETPSNVTPKKKPSPEVPKLPDNRELTVKQVENYDSWEDLVSSIDTIERKDDGTLEIYLTWKNGAISHHPSTITNKKCPQKMLQFYESHLTFRENE
modifications: 3XFLAG tag
FLAG-Swi6 accumulation at nucleation sites versus wildtype [8]: decline in accumulation

B7: swi6^loopX: ARK loop in the CD mutant (R93A and K94A) (protein, UniProt P40381 1-328, looked up, variant R93A K94A)
Chromatin-associated protein …: MKKGGVRSYRRSSTSKRSVIDDDSEPELPSMTKEAIASHKADSGSSDNEVESDHESKSSSKKLKENAKEEEGGEEEEEDEYVVEKVLKHRMAAAGGGYEYLLKWEGYDDPSDNTWSSEADCSGCKQLIEAYWNEHGGRPEPSKRKRTARPKKPEAKEPSPKSRKTDEDKHDKDSNEKIEDVNEKTIKFADKSQEEFNENGPPSGQPNGHIESDNESKSPSQKESNESEDIQIAETPSNVTPKKKPSPEVPKLPDNRELTVKQVENYDSWEDLVSSIDTIERKDDGTLEIYLTWKNGAISHHPSTITNKKCPQKMLQFYESHLTFRENE
spreading phenotype [4]: moderate spreading defect

B8: Swi6^6S/A -GFP: C-terminally super fold-GFP tagged Swi6 6S/A (protein, UniProt P40381 1-328, looked up, variant S18A S24A S117A S192A S212A S220A)
Chromatin-associated protein …: MKKGGVRSYRRSSTSKRAVIDDDAEPELPSMTKEAIASHKADSGSSDNEVESDHESKSSSKKLKENAKEEEGGEEEEEDEYVVEKVLKHRMARKGGGYEYLLKWEGYDDPSDNTWSAEADCSGCKQLIEAYWNEHGGRPEPSKRKRTARPKKPEAKEPSPKSRKTDEDKHDKDSNEKIEDVNEKTIKFADKAQEEFNENGPPSGQPNGHIEADNESKSPAQKESNESEDIQIAETPSNVTPKKKPSPEVPKLPDNRELTVKQVENYDSWEDLVSSIDTIERKDDGTLEIYLTWKNGAISHHPSTITNKKCPQKMLQFYESHLTFRENE
modifications: C-terminal superfolder GFP tag
partitioning relative to heterochromatin foci (heterochromatin foci): partition away from heterochromatin foci
